# Where a SMILES comes first, the peptide text is derived from it. [ ]: non-standard residue; d: D form. Sar = CNCC(=O)O
# What was measured:
# hPepT1 [1] = biological target: T1, hPepT1 (Homo sapiens, UniProt P46059); format: cell-based; settings: hPepT1-expressing oocytes; for induction of inward current (in words): pH 6.0, voltage clamp −50 mV
# T1 sequence (P46059 1-708): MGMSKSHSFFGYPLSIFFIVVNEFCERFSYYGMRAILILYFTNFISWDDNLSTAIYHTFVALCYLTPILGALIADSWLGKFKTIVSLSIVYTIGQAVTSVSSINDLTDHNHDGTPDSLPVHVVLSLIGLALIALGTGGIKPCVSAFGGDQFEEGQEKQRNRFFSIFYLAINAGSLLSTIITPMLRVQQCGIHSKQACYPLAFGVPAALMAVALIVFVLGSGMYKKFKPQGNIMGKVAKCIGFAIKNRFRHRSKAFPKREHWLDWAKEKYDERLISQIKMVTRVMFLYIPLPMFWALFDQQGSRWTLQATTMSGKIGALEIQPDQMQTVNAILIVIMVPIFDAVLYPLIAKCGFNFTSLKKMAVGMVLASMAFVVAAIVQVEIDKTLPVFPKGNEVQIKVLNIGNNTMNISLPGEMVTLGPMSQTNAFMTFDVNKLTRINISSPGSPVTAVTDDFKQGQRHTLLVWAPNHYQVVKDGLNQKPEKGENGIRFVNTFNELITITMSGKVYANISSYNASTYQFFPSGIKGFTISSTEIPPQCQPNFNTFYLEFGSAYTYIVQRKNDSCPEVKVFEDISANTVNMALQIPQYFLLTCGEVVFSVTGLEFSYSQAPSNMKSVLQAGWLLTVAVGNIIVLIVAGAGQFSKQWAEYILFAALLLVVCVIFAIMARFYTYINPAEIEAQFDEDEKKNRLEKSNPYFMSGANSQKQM
# How it was run: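 Stage V–VI X. laevis oocytes were collagenase-treated, defolliculated, held at 18 °C in modified Barth's medium with gentamicin, and injected with 50 ng hPepT1 cRNA, with water-injected controls. TEVC clamped at −50 mV under pH 7.5 buffer, then NaCl buffer pH 6.0 ± test compound to steady state, then washout. Induced current = steady-state difference, expressed relative to 1 mM or 250 µM glycylsarcosine currents.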
# hPepT1 [2] = biological target: T1, hPepT1; settings: cited from earlier work
# hPepT1 [3] = biological target: T1, hPepT1; format: cell-based
Compound,induction of inward current (in words) (hPepT1 [1]),identified as hPepT1 inhibitor (hPepT1 [2]),IC50 (hPepT1 [3]),"induced inward current (hPepT1 [1]; 1 mM, buffer pH 6.0, clamped at −50 mV)"
"Nc1ccc(CC(=O)O)cc1 [4-amino PA, 4-amino phenyl acetic acid]",induced significant inward currents,,,
COC(=O)[C@H](Cc1ccccc1)NC(=O)[C@@H](N)CC(=O)O [aspartame] (H-Asp-Phe-OMe),induced significant inward currents,inhibitor,3.9 mM,
CN(CC(=O)O)C(=O)CN [glycylsarcosine] (H-Gly-[Sar]-OH),,,,300–400 nA
